Values after ≈ are worked out from the molar mass of the structure shown. Active and inactive are the calls of the source. The calls are words filed in the database; no cut-off is given here.
Legend:
[1] = molecular target: Macrophage colony-stimulating factor 1 receptor (Homo sapiens) (UniProt P07333); assay: Inhibition of TEL-fused partial length human CSF1R expressed in mouse BA/F3 cells after 72 hrs by cell titer-glo assay; type: cell-based
Method in brief: (§1)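 Cells seeded at 3000 per well and exposed to serial compound dilutions for 72 h. Viability read by CellTiter-Glo luminescence and normalised to DMSO controls; mean of three independent measurements. BaF3 lines kept IL-3-free in RPMI 1640/10% FBS after retroviral transduction and puromycin selection. GIST lines grown in DMEM/10% FBS.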

[2] = molecular target: Platelet-derived growth factor receptor beta (Homo sapiens) (UniProt P09619); assay: Inhibition of TEL-fused partial length human PDGFRbeta expressed in mouse BA/F3 cells after 72 hrs by cell titer-glo assay; type: cell-based; method in brief: as §1
Chain of Platelet-derived growth factor receptor beta (Homo sapiens) (P09619 whole entry, the tested form may be a part): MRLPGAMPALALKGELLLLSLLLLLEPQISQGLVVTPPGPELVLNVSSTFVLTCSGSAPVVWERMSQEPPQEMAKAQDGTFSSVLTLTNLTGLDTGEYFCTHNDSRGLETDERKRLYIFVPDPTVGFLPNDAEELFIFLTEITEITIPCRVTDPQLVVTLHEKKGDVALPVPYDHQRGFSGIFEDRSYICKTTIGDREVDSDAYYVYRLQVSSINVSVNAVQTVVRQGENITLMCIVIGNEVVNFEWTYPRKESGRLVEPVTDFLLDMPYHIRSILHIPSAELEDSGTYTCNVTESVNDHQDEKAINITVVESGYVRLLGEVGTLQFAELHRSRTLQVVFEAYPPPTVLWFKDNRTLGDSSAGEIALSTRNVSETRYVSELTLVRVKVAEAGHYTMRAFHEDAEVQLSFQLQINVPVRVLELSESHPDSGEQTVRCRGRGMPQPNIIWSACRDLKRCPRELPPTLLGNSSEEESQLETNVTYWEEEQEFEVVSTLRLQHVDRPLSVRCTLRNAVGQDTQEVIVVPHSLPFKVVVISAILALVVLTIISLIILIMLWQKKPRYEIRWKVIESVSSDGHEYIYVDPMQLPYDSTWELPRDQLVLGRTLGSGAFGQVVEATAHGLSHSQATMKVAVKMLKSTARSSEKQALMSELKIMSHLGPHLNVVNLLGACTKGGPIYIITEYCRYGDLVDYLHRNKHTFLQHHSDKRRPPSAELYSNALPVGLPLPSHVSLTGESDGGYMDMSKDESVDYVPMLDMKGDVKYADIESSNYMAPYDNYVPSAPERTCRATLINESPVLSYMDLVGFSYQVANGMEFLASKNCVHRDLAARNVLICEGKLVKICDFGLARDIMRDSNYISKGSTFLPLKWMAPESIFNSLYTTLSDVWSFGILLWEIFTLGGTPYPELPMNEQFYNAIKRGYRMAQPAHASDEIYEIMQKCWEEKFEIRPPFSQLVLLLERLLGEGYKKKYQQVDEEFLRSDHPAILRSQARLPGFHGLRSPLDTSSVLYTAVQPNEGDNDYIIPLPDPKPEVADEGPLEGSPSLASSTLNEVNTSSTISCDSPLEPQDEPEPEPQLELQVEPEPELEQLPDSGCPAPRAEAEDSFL

[3] = tested on: Mast/stem cell growth factor receptor Kit (Homo sapiens), P10721 [T670I]; assay: Ratio of Imatinib IC50 to compound IC50 for cKIT T670I mutant in human in GIST-5R cells; type: cell-based
Chain of Mast/stem cell growth factor receptor Kit (Homo sapiens), P10721 [T670I] (P10721 whole entry T670I, the tested form may be a part): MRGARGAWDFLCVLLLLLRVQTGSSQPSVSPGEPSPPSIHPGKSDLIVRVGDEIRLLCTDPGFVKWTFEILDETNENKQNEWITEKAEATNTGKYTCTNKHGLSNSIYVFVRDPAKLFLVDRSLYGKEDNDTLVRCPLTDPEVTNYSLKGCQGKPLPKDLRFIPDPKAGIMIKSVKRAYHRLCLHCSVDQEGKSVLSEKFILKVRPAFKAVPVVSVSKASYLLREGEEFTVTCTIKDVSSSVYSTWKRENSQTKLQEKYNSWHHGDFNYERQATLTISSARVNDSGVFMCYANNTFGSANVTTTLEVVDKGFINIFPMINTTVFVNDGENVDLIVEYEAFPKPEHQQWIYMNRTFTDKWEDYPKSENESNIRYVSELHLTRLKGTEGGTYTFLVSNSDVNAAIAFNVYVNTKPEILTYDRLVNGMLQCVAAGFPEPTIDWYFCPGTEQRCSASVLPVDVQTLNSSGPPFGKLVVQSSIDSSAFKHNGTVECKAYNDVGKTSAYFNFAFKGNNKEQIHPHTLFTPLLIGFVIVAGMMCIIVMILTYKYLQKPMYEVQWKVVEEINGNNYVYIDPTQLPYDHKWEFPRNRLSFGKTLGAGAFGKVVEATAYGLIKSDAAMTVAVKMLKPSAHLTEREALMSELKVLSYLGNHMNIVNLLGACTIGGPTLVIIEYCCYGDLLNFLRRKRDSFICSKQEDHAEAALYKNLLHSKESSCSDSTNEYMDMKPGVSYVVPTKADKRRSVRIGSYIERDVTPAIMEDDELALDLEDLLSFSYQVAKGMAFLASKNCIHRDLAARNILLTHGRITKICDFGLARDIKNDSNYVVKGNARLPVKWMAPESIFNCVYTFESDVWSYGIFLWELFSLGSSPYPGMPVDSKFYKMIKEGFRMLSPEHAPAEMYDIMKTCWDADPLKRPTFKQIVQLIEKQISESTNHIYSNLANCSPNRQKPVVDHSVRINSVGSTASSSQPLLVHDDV

[4] = molecular target: T1, Mast/stem cell growth factor receptor Kit (Homo sapiens, UniProt P10721); assay: Ratio of imatinib IC50 to compound IC50 for TEL-fused cKIT (unknown origin) expressed in mouse BA/F3 cells; type: cell-based
T1 sequence (P10721 whole entry, the tested form may be a part): as the sequence (P10721 whole entry T670I, the tested form may be a part) above, with I670T counted along it

[5] = molecular target: T2, Mast/stem cell growth factor receptor Kit (Homo sapiens, UniProt P10721, T670I); assay: Inhibition of cKIT T670I mutant in human GIST-5R cells assessed as downregulation of AKT phosphorylation at S473 after 1 hr by Western blot analysis; type: cell-based
T2 sequence (P10721 26-976 T670I limits assumed): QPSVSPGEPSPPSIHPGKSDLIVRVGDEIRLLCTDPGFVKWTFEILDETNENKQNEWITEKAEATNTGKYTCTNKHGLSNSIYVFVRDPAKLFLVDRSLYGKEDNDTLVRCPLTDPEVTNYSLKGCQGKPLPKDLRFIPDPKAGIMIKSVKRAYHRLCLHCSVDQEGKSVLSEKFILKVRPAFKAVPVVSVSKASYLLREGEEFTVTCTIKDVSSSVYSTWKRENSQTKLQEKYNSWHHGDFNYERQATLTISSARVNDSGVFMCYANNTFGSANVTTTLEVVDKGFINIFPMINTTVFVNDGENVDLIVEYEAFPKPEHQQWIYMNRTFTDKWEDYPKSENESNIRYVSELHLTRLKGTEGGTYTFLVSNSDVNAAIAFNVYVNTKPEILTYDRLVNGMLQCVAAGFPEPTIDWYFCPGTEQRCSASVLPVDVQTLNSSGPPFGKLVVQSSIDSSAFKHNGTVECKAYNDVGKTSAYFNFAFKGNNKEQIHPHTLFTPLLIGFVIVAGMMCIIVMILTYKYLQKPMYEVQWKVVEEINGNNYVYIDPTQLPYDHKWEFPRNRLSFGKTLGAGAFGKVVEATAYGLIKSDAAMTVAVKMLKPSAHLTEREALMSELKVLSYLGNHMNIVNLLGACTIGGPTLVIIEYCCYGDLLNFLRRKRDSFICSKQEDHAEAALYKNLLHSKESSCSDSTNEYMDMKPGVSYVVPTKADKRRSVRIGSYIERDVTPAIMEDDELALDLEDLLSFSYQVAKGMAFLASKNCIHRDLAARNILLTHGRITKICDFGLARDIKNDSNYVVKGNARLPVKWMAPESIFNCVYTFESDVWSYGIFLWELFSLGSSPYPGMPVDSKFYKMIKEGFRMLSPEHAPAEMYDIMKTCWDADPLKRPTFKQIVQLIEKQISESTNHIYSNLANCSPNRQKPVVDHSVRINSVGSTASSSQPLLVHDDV
Method in brief: (§2)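 GIST-T1 or GIST-5R cells in DMEM with 10% FBS were treated with serially diluted compound for 1 h. Cells were then lysed and analysed by western blotting.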

[6] = molecular target: T2, Mast/stem cell growth factor receptor Kit; assay: Inhibition of His-tagged cKIT T670I mutant (544 to 935 residues) (unknown origin) expressed in Sf9 cells using Poly(4:1 Glu, Tyr) peptide as substrate after 1 hr by ADP-glo kinase assay
Homo sapiens = organism: Homo sapiens; assay: Induction of apoptosis in human GIST5R cells assessed as increase in cleaved PARP levels after at 30 nM 24 hrs by Western blot analysis; type: functional, cell-based
Method in brief: (§3)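 GIST-T1 or GIST-5R cells in DMEM with 10% FBS were exposed to serially diluted compound for 24 h. Apoptosis was assessed by western blot with PARP and GAPDH antibodies.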

[7] = molecular target: T2, Mast/stem cell growth factor receptor Kit; assay: Inhibition of cKIT T670I mutant in human GIST-5R cells assessed as downregulation of S6 phosphorylation at S235/236 after 1 hr by Western blot analysis; type: cell-based; method in brief: as §2
[8] = tested on: Mast/stem cell growth factor receptor Kit (Homo sapiens), P10721 [N822K]; assay: Inhibition of TEL-fused cKIT N822K mutant (unknown origin) expressed in mouse BA/F3 cells assessed as cell growth inhibition after 72 hrs by cell titer-glo assay; type: cell-based; method in brief: as §1
Chain of Mast/stem cell growth factor receptor Kit (Homo sapiens), P10721 [N822K] (P10721 whole entry N822K, the tested form may be a part): as the sequence (P10721 whole entry T670I, the tested form may be a part) above, with I670T, N822K counted along it

[9] = tested on: Mast/stem cell growth factor receptor Kit (Homo sapiens), P10721 [V559D,V654A]; assay: Inhibition of TEL-fused cKIT V559D/V654A double mutant (unknown origin) expressed in mouse BA/F3 cells assessed as cell growth inhibition after 72 hrs by cell titer-glo assay; type: cell-based; method in brief: as §1
Chain of Mast/stem cell growth factor receptor Kit (Homo sapiens), P10721 [V559D,V654A] (P10721 whole entry V559D/V654A, the tested form may be a part): as the sequence (P10721 whole entry T670I, the tested form may be a part) above, with V559D, V654A, I670T counted along it

[10] = molecular target: T1, Mast/stem cell growth factor receptor Kit; assay: Inhibition of wild type cKIT autophosphorylation at Y823 in human GIST-T1 cells at 100 nM after 1 hr by Western blot analysis; type: cell-based; method in brief: as §2
[11] = Solubility of the compound in PBS buffer at pH 7.4; type: physicochemical
Method in brief: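 Solubility measured in PBS pH 7.4 and in pure water, reported as µg/mL.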

GISTT1 [12] = assay: Induction of apoptosis in human GISTT1 cells assessed as increase in cleaved PARP levels after at 30 nM 24 hrs by Western blot analysis; type: functional, cell-based; method in brief: as §3
[13] = Toxicity in nu/nu mouse xenografted with TEL-fused cKIT T670I mutant expressed in mouse BA/F3 cells assessed as body weight reduction at 25 to 100 mg/kg/day, ip after 10 days; type: organism-based; conditions: in vivo, 240 h
Method in brief: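 Female nu/nu mice, 5 weeks old on purchase, injected subcutaneously in the right flank with 1×10^6 BaF3-TEL-cKIT-T670I cells in PBS/Matrigel 1:1. At 200–400 mm³ tumours, mice were randomized to 7 per group. They then got 25, 50 or 100 mg/kg/day ip or vehicle (0.5% methylcellulose/0.4% Tween80 in water) for 10 days. Body weight was recorded daily relative to initial weight.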

[14] = molecular target: T1, Mast/stem cell growth factor receptor Kit; assay: Ratio of Imatinib IC50 to compound IC50 for wild type cKIT in human GIST-T1 cells; type: cell-based
[15] = molecular target: T2, Mast/stem cell growth factor receptor Kit; assay: Inhibition of cKIT T670I mutant autophosphorylation at Y703 in human GIST-5R cells at 0.1 to 3 uM after 1 hr by Western blot analysis; type: cell-based; method in brief: as §2
[16] = Cmax in Sprague-Dawley rat at 1 mg/kg, iv measured up to 8 hrs post dosing; type: ADME, organism-based; set-up: dose 1 mg/kg, route intravenous; conditions: in vivo
Method in brief: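 Male Sprague-Dawley rats, 8 weeks old, fasted overnight; iv dosing from a 1 mg/mL solution in 5% DMSO/40% PEG400/55% saline. Jugular-vein blood (~0.2 mL, heparinised) taken at 1, 5, 15, 30 min and 1, 2, 4, 6, 8 h; plasma held at -80 °C until analysis; n=3.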

GISTT1 [17] = assay: Induction of apoptosis in human GISTT1 cells assessed as increase in cleaved PARP levels after 24 hrs by Western blot analysis; type: functional, cell-based; method in brief: as §3
[18] = molecular target: Macrophage colony-stimulating factor 1 receptor (Homo sapiens) (UniProt P07333); assay: Inhibition of partial length human CSF1R expressed in bacterial expression system assessed as activity remaining at 1 uM by kinome scan assay
[19] = tested on: Mast/stem cell growth factor receptor Kit (Homo sapiens), P10721 [D816V]; assay: Inhibition of TEL-fused cKIT D816V mutant (unknown origin) expressed in mouse BA/F3 cells assessed as cell growth inhibition after 72 hrs by cell titer-glo assay; type: cell-based; method in brief: as §1
Chain of Mast/stem cell growth factor receptor Kit (Homo sapiens), P10721 [D816V] (P10721 whole entry D816V, the tested form may be a part): as the sequence (P10721 whole entry T670I, the tested form may be a part) above, with I670T, D816V counted along it

[20] = Tmax in Sprague-Dawley rat at 1 mg/kg, iv measured up to 8 hrs post dosing; type: ADME, organism-based; conditions: in vivo
Method in brief: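 Male Sprague-Dawley rats, 8 weeks old, fasted overnight, dosed at 1 mg/kg iv from a 1 mg/mL stock in 5% DMSO/40% PEG400/55% saline. About 0.2 mL jugular blood taken into heparin at 1 min to 8 h. Plasma held at -80 °C until analysis. n = 3, mean reported.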

BaF3 [21] = assay: Antitumor activity against TEL-fused cKIT T670I mutant expressing mouse BA/F3 cells allografted in nu/nu mouse assessed as tumor growth inhibition at 25 mg/kg, ip administered daily for 10 days; type: functional; conditions: 240 h, read-out: TGI
Method in brief: (§4)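 Female nu/nu mice, 5 weeks old at purchase, given 1 million BaF3-TEL-cKIT-T670I cells in PBS/Matrigel 1:1 subcutaneously on the right flank. At tumour volume 200–400 mm3, randomised into groups of 7 and dosed IP daily for 10 days (25, 50, 100 mg/kg/d or vehicle: 0.5% methylcellulose/0.4% Tween80 in water). Tumour volume (W2×L/2) and body weight recorded daily.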

BaF3 [22] = assay: Antitumor activity against TEL-fused cKIT T670I mutant expressing mouse BA/F3 cells allografted in nu/nu mouse assessed as tumor growth inhibition dosed daily via intaperitoneal route after 10 days; type: functional, organism-based; method in brief: as §4
[23] = molecular target: Platelet-derived growth factor receptor beta (Homo sapiens) (UniProt P09619); assay: Inhibition of partial length human PDGFRbeta expressed in bacterial expression system assessed as activity remaining at 1 uM by kinome scan assay

Chain of Macrophage colony-stimulating factor 1 receptor (Homo sapiens) (P07333 whole entry, the tested form may be a part): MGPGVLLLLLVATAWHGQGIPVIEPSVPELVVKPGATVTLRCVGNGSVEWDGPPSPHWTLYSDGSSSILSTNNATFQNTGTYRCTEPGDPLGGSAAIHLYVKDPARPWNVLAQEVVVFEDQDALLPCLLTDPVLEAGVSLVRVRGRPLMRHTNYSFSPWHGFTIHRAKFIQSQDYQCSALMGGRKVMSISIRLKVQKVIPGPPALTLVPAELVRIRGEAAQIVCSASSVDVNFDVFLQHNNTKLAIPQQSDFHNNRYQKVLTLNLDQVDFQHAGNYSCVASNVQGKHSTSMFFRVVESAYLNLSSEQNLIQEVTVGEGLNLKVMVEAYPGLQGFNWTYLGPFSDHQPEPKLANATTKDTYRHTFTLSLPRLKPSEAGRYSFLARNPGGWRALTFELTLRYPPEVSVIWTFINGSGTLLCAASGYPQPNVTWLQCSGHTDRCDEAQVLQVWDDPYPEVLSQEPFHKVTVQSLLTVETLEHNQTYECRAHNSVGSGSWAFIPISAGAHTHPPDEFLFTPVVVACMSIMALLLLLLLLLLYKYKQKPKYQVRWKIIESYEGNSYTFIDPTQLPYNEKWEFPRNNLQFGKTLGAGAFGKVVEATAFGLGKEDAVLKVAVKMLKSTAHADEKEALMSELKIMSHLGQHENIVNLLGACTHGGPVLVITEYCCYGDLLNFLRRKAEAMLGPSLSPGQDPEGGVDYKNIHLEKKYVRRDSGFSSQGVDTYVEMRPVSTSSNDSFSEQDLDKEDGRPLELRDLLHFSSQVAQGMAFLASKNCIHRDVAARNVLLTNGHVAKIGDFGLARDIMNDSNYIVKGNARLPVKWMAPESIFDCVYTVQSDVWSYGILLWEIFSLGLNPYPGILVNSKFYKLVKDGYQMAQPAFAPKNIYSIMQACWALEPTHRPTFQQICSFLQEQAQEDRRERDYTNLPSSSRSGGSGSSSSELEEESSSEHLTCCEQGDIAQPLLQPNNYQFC

Work on CCC(=O)NCC1CCN(c2ccc(NC(=O)Nc3cccc(Oc4ccnc5cc(OC)c(OC)cc45)c3)cc2C(F)(F)F)CC1 yielded a GI50 [1] of 110 nM, a GI50 [2] of 5 nM and a Ratio IC50 [3] of 300. It also gave a Ratio IC50 [4] of 10, an EC50 [5] of less than 100 nM and an IC50 [6] of 99 nM. The Activity (Homo sapiens) was “Active”, the EC50 [7] was less than 100 nM and the GI50 [8] was 40 nM. For the same molecule, the GI50 [9] was 360 nM, the inhibition [10] was “Active” and the solubility [11] was 35 µM (≈ 22.8 µg/mL). For the same molecule, the Activity (GISTT1 [12]) was “Active”, the Activity [13] was “Non-Toxic” and the Ratio IC50 [14] was 7. For the same molecule, the EC50 [15] was less than 100 nM, the Cmax [16] was 2560 ng/mL and the Activity (GISTT1 [17]) was “Dose-dependent effect”. For the same molecule, the Activity [18] was 0.05%, the GI50 [19] was 670 nM and the Tmax [20] was 1.02 min. The inhibition in vivo at 25 mg/kg (BaF3 [21]) was 18.3%, the TGI (BaF3 [22]) was “Dose-dependent effect” and the Activity [23] was 0%.

Reference: ChEMBL document CHEMBL4428071 (J Med Chem, 2016)
